From PubChem BioAssay
Jurkat viability: reduces viability or proliferation of Jurkat cells. Jurkat E6.1 viability, ATP luminescence, 48 h. inhibition, % at 4 µM. 56,000 tested, 1.2% active;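 active = inhibition above the mean inhibition of all tested compounds plus 3 SD, cut at about 28% in these data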
Pyk2 oligo antag: antagonists of human Pyk2 oligomerization | Q14289 | Q293 cells, Pyk2 FERM NanoBiT luminescence; hits give low values | z-score (the deposit names both 25 µM and 10 µM) | 99,000 tested, 0.83% active;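 active = Z-score of -3 or lower, scaled per plate to the spread of control and sample wells; inactive = z-score above -3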;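 note: negative z-score means lost luminescence so less FERM oligomerization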
Target sequence (Q14289 whole entry, looked up): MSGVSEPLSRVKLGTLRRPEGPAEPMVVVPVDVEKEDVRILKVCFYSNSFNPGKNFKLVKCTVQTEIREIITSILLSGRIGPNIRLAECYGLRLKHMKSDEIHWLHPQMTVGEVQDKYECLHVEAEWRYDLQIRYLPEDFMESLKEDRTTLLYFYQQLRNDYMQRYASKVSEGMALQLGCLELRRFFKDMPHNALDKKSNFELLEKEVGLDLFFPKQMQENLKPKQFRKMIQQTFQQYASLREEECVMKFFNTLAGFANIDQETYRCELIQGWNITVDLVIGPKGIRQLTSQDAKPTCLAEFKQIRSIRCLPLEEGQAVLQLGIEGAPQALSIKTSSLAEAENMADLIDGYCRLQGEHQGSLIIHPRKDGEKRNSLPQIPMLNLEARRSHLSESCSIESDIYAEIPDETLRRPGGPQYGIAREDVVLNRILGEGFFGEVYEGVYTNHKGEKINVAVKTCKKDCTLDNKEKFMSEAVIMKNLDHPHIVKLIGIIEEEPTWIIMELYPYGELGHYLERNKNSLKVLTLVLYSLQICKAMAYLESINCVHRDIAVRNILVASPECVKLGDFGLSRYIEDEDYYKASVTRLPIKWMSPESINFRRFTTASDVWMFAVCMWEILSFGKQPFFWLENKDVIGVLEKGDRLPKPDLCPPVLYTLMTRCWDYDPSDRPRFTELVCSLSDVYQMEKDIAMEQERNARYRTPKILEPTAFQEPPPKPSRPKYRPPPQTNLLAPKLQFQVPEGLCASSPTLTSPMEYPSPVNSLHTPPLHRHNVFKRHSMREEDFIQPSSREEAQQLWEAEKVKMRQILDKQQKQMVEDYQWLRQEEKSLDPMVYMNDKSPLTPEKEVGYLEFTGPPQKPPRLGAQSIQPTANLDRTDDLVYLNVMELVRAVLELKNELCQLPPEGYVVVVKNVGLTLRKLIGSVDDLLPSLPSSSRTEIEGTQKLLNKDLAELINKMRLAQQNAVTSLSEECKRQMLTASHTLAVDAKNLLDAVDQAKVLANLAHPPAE
MT1-MMP txn act: activates MT1-MMP transcription. HT1080 MT1-MMP promoter luciferase reporter, luminescence, overnight; hits give high values. activation factor at 10 µM. 86,000 tested, 0.16% active;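 active = activation factor of at least 2 for MT1-MMP transcription at 10 µM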
H69AR inhibit: growth inhibitors of human H69AR lung tumor cells | H69AR lung tumor viability, ATP luminescence, 72 h; hits give low values | viability, % at 10 µM | 85,000 tested, 6% active | AID 598;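 active = viability at or below 40%; inactive = viability above 40%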;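 note: multidrug resistant small cell line overexpressing MRP-1 efflux transporter; 100% = mean luminescence of untreated control wells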
HUVEC prolif 384: human endothelial cell proliferation inhibition; AID 648; HUVEC proliferation, CellTiter-Glo luminescence, 72 h; hits give low values; 86,000 tested, 1.1% active; viability, % at 10 µM (by protocol);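 active = viability at or below 30%; inactive = viability above 30%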;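 note: 100% = median luminescence of DMSO-only cell control wells on each plate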
Fibroblast inh: blocks proliferation of human lung fibroblasts; LL 47 human lung fibroblast viability, ATP luminescence; hits give low values; viability, % at 10 µM; 85,000 tested, 1.1% active;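 active = viability at or below 50% in the single dose screen; inactive = viability above 50%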;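 note: compound exposure lasted 72 h before the ATP readout; 100% = median luminescence of untreated cell-only wells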
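material = human LL 47 lung fibroblast cells | dosing = compounds added from tenfold dosing solution, 0.1% DMSO final | timing = overnight cell rest, 72 h compound treatment at 37 °C | measured by = CellTiter-Glo luminescence measuring cellular ATP | evaluation = % viability versus median cells-only luminescence | control set = cell-only wells, no compound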
Numbers without * were called inactive; · = no result shown. Hits are enriched below; roughly 5.9% of the tested compounds scored in any of these assays.

SMILES	Jurkat viability	Pyk2 oligo antag	MT1-MMP txn act	H69AR inhibit	HUVEC prolif 384	Fibroblast inh
O=S1(=O)N=C(Oc2cccc3ccccc23)c2ccccc21	·	-1.28	1.1	25.4*	79.8	108.3
COC(=O)C1=C(C)OC(N)=C(C#N)C1c1ccccc1 (centres undefined)	7.3	-0.05	1.1	91.2	88.5	99.7
CCCn1c(C)cc(C(=O)CSc2nc3nc(C)cc(C)n3n2)c1C	·	1.29	·	·	·	·
O=C(c1cc2nc3c(c(C(F)(F)F)n2n1)CCc1ccccc1-3)N1CCN2CCCC2C1 (centres undefined)	-12.8	·	1	93.5	87.2	105.9
Nc1c(Br)cc2oc(-c3ccccc3)nc2c1Br	·	·	2*	22.1*	83.5	81.3
Cc1cc2c(cc(C(=O)OCC(=O)NCc3cccs3)n2C(C)C)o1	64.0*	-0.52	0.6	27.4*	53.2	69.0
CCOC(=O)c1cccc(N2C(=O)c3ccccc3S2(=O)=O)c1	-5.9	-0.1	1.1	86.4	95.4	97.6
CCCc1ccc(-c2ccc(F)c(N)c2)nc1	59.6*	-0.18	·	78.4	81.8	97.2
CCOC(=O)c1[nH]c(C)c(C(=O)Nc2ccc(C)c(Cl)c2)c1C	5.5	-0.35	1.3	31.9*	61.6	79.5
CC(C)(C)NC(=O)c1cccc(NC(=O)c2ccc(NC(=O)c3ccco3)cc2)c1	-5.2	-1.38	1	32.7*	81.7	93.9
c1ccc(CN2CCN(c3nc(-c4ccccc4)nc(-n4ccnc4)n3)CC2)cc1	-0.7	-0.62	1.1	79.5	65.2	84.0
CCC(=O)NC(c1cccc([N+](=O)[O-])c1)c1c(OC(C)=O)ccc2ccccc12 (centres undefined)	·	-3.32*	1.2	97.3	83.8	103.7
Cc1ccc2c(c1)c1ncnc(N3CCOCC3)c1n2C	-3.6	0.69	1.6	45.8	84.7	93.3
COc1ccccc1CNC(=O)c1c(N)n(CCCN2CCOCC2)c2nc3ccccc3nc12	·	0.39	·	·	·	·
O=C(CSc1nc2ccccc2c(=O)n1CCC(=O)N1CCCCC1)NCc1ccccc1	-6.1	-0.4	1.1	70.1	92.2	100.6
O=C1CN(C(=O)COC(=O)C2=COCCO2)c2ccccc2N1	-2.5	-0.49	1.2	111.8	96.0	93.4
COc1ccc(/C=N/NC(N)=S)cc1OC(=O)c1cccc2ccccc12	·	-0.95	·	·	·	·
COc1ccc(-c2nnc(SCc3nnc(-c4ccccc4)o3)n2-c2ccccc2)cc1	-6.0	0.6	1	2.6*	41.5	85.2
FC(F)C(F)(F)C(F)(F)C(F)(F)c1cc(-c2ccccc2)n[nH]1	-3.9	-3.38*	1.1	30.2*	13.9*	82.3
CCc1nc(NCCCCCO)c2nnn(Cc3ccccc3F)c2n1	·	-0.13	1.2	83.6	103.9	96.7
COC(=O)[C@@]1(Cc2ccccc2)[C@H]2c3cc(C(=O)N(C)C)n(Cc4ccc(S(C)(=O)=O)cc4)c3C[C@H]2CN1C(=O)c1ccccc1	·	·	1.1	·	·	·
CCCCc1ccc(Nc2nc(CCC)cc(=O)[nH]2)cc1	2.8	-1.03	1	57.7	2.5*	75.2
O=C(OCC#CCSc1nc2ccccc2o1)c1ccco1	-1.6	0.01	1.2	95.2	85.3	94.8
Cc1cc(C(F)(F)F)nc(NCc2cccnc2)n1	·	0.17	1.1	94.8	83.2	90.5
CCc1c(C#N)c(SCCC(=O)Nc2ccc(OC)cc2)nc2c1C(=O)CC(C)(C)C2	·	-3.09*	·	·	·	·
SMILES	Jurkat viability	Pyk2 oligo antag	MT1-MMP txn act	H69AR inhibit	HUVEC prolif 384	Fibroblast inh
CCOC(=O)c1c(NC(=O)CSc2nnnn2C)sc(C)c1C	9.6	-0.82	1.1	80.4	83.8	95.8
N#Cc1c(N)c(C#N)c(-c2ccc(O)cc2)c2c1CCCC2	10.9	-1.9	1.1	78.1	77.9	98.3
CCC(c1nnnn1CCC(C)C)N1CCC(C(N)=O)CC1 (centres undefined)	2.6	0.26	1.1	95.7	88.6	98.0
COC(=O)CCC(=O)c1oc2ccccc2c1N	-5.1	0.61	1.3	101.0	98.3	97.9
Nc1n[nH]c(-c2ccccc2)c1-c1ccccc1	-9.1	0.28	1.2	98.3	103.6	90.9
COc1cc(C(=O)N2CCN(c3cccc(C)c3C)CC2)cc(OC)c1OC	93.5*	·	0.4	·	·	·
Cc1cc(C(=O)CSc2nnc(NCc3ccccc3)s2)c(C)n1C	33.8*	-0.56	1.2	31.8*	66.1	63.1
